# Rows were chosen to be rich in hits. Some 2.1% of all compounds tested hit in one or more screens of this group.
# CRFR2-BP ag = agonists of human CRF-binding protein/CRF-R2 receptor complex. HEK293 CRF-R2/CRF-BP, calcium dye fluorescence (FLIPR); percent of saturating CRF peptide response. activation, % at 13.2 µM. 350,000 tested, 0.46% active. AID 588473;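 active = activation of at least 50%, plus an integration ratio under a set limit after plate pattern correction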;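 also: plate controls were neutral control wells without compound for no effect and CRF at EC100 for full effect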
# UCH37 inh = blocks the human deubiquitinase UCH37. Q9Y5K5. purified proteasome/UCH37, Ub-AMC cleavage fluorescence. inhibition, % (test concentration not listed). 330,000 tested, 0.33% active. AID 588478;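 active = mean inhibition over replicate wells above about 20%, limit read from the data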;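 also: 0% = compound-free wells with enzyme and 100% = wells lacking proteasome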
# Target sequence (Q9Y5K5 whole entry, looked up): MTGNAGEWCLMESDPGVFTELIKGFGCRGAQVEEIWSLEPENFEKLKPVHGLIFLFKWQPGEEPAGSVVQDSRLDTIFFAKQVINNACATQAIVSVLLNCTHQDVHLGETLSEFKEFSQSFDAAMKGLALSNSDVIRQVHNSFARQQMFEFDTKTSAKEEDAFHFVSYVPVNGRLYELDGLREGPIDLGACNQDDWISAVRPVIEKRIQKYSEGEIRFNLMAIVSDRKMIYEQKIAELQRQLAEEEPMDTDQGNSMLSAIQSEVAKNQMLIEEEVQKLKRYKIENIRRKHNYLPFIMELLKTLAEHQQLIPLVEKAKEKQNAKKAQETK
#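 system = Proteasome-associated human UCH37 deubiquitinase | amount = 0.15 nM proteasome as dispensed | medium = pH 7.4 Tris-HCl (50 mM) with ovalbumin, ATP-MgCl2, DTT | incubation = 30 min preincubation with enzyme, 25 min cleavage at room temperature | detection = AMC fluorescence 355/460 nm | read-out basis = percent inhibition | controls = no-proteasome and no-compound wells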
# iPSC survival up = hiPSC single-cell survival enhancement | ATPlite luminescence; 100% = ROCK inhibitor wells, 0% = DMSO | survival enhancement, % at 20 µM | 360,000 tested, 0.044% active; in the data active = survival enhancement above about 18%;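 also: cells exposed to compounds for 16 hours before the ATP read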
# Cardio protect = myocardial damage modulation in H9c2 cells | H9c2 cardiomyocytes, H2O2 injury protection, ATPLite, 2 h | protection from H2O2 cell death, % at 20 µM | 360,000 tested, 0.63% active;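 active = compounds giving at least 50% protection of heart cells from peroxide-induced death in the single-dose screen, raw or plate-pattern-corrected value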;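 also: 0% = DMSO wells with peroxide and 100% = DMSO wells without peroxide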
# beta cell repl = MIN6 beta-cell proliferation induction; MIN6 cells proliferation, ATPlite luminescence, 48 h; cells starved in 0.2% serum; 100% = growth in 10% serum; proliferation, % at 10 µM; 330,000 tested, 0.29% active; AID 2380;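 active = compounds whose signal lies at least 3.5 SD above the mean of all wells on their plate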;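 also: 0% = DMSO-treated cells in low-serum medium and 100% = 10% serum control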
# CRFR2-BP antag = antagonists of CRF-binding protein/CRF-R2 receptor complex | HEK293 CRF-R2/CRF-BP, CRF-induced calcium fluorescence | inhibition, % at 11.8 µM | 350,000 tested, 0.59% active;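 active = inhibition of the ligand-induced calcium signal above about 50% at the single tested concentration, limit read from the data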
# * hit, by the source's call; · = not tested or not shown.
SMILES,CRFR2-BP ag,UCH37 inh,iPSC survival up,Cardio protect,beta cell repl,CRFR2-BP antag
COc1ccc(Cn2nc(C(=O)O)c3ccccc3c2=O)cc1F,-2,1,-1,35,0,-14
CCCN1CCN(C(c2cc3cc(OCC)ccc3[nH]c2=O)c2nnnn2C2CCCCC2)CC1 (stereo unspecified),-3,-139,1,3,1,-13
Cc1ccc(-n2c(O)c(C=Nc3ccccc3-c3n[nH]c(=S)[nH]c3=O)c3ccccc3c2=O)c(C)c1,-1,1,2,-6,-5,53*
Cc1nn(CC(=O)N(C)C2(C#N)CCCCC2)c(C)c1[N+](=O)[O-],111*,3,0,8,0,-75
CC(CC(=O)Nc1ccc2c(c1)OCCO2)=NNC(=O)c1cccc(O)c1,·,2,·,·,·,·
O=C(NN=Cc1c[nH]c2ccccc12)C1CC1c1ccccc1 (stereo unspecified),·,2,·,·,·,·
Cn1c(-c2ccccc2)cnc1SCC(=O)N1CCCc2ccccc21,-1,2,-2,-4,1,-5
COc1ccc(C=NNc2nc(Nc3ccccc3)nc(N3CCCCC3)n2)cc1OC,·,7,·,·,·,·
COc1ccc(N(C(=O)c2ccco2)C(C(=O)NC2CCCC2)c2ccc(C)cc2)c(OC)c1 (stereo unspecified),0,2,0,-2,1,-1
COc1ccc(-n2c(C)cc(C=NNc3nnc(C)n3N)c2C)cc1,·,1,·,·,·,·
O=C(CSc1ncc(-c2ccc(F)cc2)n1Cc1ccco1)Nc1nccs1,-1,2,2,6,-4,-20
O=c1cc(Cc2ccc([N+](=O)[O-])cc2)[nH]c(=O)[nH]1,1,·,4,0,·,57*
CCCN1CCc2c(sc(NC(=O)c3ccc(S(=O)(=O)N4CCN(C(=O)OCC)CC4)cc3)c2C(N)=O)C1,108*,1,0,-3,-3,-72
COc1cc(C=NNC(=O)c2cccnc2)ccc1OC(=O)c1cccc(Br)c1,·,-8,·,·,·,·
NC(=O)C1CCN(CC(=O)Nc2ccccc2Sc2ccc(Cl)cc2)CC1,1,0,-1,4,0,-11
CC(C)(C)OC(=O)N1CCC(c2cc(=O)n3[nH]cc(C(=O)NC4CCCC4)c3n2)CC1,0,-3,4,-1,5,51*
COc1ccc2nc(N3C(=O)C(O)=C(C(=O)c4ccco4)C3c3ccc(OC)c(OC)c3)sc2c1 (stereo unspecified),0,·,-2,0,·,45
COc1ccc(C=NNc2nonc2N)cc1OC,·,5,·,·,·,·
COc1ccc(COc2cc(-c3cccc(OC)c3)nc3ccc(NC(=O)c4ccc(OC)cc4)cc23)cc1,0,-7,2,58*,-4,-10
O=C(COc1ccc(F)cc1Cl)Nc1nc(-c2ccccn2)cs1,·,·,4,61*,-7,·
O=C(N/N=C/c1nn(-c2ccccc2)cc1-c1ccccc1)c1ccncc1,1,·,-2,62*,0,-18
Cn1ccc(C(=O)Nc2sc3c(c2C(N)=O)CCCCC3)n1,0,·,-1,-12,-7,78*
CCCN(CC(=O)Nc1ccc(F)c(F)c1F)C(=O)CCc1nc2ccccc2c(=O)[nH]1,-1,5,0,68*,3,-4
c1ccc(-c2nc3nonc3nc2-c2ccccc2)cc1,-1,6,0,-14,-6,54*
Cc1cccc(N(CC(=O)NN=Cc2cc([N+](=O)[O-])ccc2Cl)S(C)(=O)=O)c1C,·,2,·,·,·,·
SMILES,CRFR2-BP ag,UCH37 inh,iPSC survival up,Cardio protect,beta cell repl,CRFR2-BP antag
CCCCCCC[C@@H](C/C=C/CCC(=O)N(C)C/C(=C/Cl)C/C(=C\C(=O)N1CC(OC)=CC1=O)OC)OC,2,6,35*,-37,-5,7
CC(=O)Nc1nc2n(n1)C(c1ccccc1)C=C(c1ccccc1)N2 (stereo unspecified),48,-54,-3,10,1,-11
CNCCCNC(=O)c1ccc(C=NO)nc1,·,3,·,·,·,·
COc1cc(/C=N/NC(=O)c2cccnc2)ccc1OCC(=O)Nc1ccccc1Cl,-1,·,-3,51*,-3,10
CCOC(=O)NNC(=O)c1[nH]c2ccc(Br)cc2c1-c1ccccc1,0,2,-1,-2,-6,57*
O=C(COC(=O)c1ccc([N+](=O)[O-])s1)Nc1ccc(Cl)cn1,2,6,0,55*,-5,-2
COc1ccccc1/C=C\C=Nn1c(-c2ccc(Cl)cc2Cl)n[nH]c1=S,·,3,·,·,·,·
CC(C)(C)c1ccc(C(=O)N2CCC(=O)N(C(CO)Cc3ccccc3)CC2)cc1 (stereo unspecified),51*,6,1,3,-1,-7
CS(=O)(=O)NCCNc1cc(Cl)ccc1[N+](=O)[O-],2,7,0,3,-2,-6
CCOC(=O)CN1C(=O)S/C(=C/C=C/c2ccc(N(C)C)cc2)C1=O,90*,3,-1,-6,-4,-127
CC(C)COc1cccc(-c2cc(C(=O)NN=Cc3ccncc3)c3ccccc3n2)c1,·,3,·,·,·,·
CC(=NNS(=O)(=O)c1ccccc1)c1ccc2c(c1)OCCO2,·,2,·,·,·,·
COc1ccc(-c2cnc3c(NC=O)cc(-c4cccc(NS(C)(=O)=O)c4)cn23)cc1OC,·,·,-3,105*,·,·
CCN(CC)c1ccc(C=NNC(=O)Cc2ccc(OC)c(OC)c2)cc1,·,-224,·,·,·,·
COc1ccc(OC)c(C=NNC(=O)CC(=O)NCCc2ccccc2)c1,·,-141,·,·,·,·
CC1CCC(NC(=O)CCN2C(=O)C3CC=CCC3C2=O)CC1 (stereo unspecified),-1,4,0,11,-3,106*
COc1ccc(NC(=O)CCCN2C(=O)C(c3ccccc3)Oc3cccnc32)c(OC)c1 (stereo unspecified),-1,2,0,-4,0,14
COC(=O)c1ccc(CN2C(=O)C(C)N(C(=O)c3c(F)cccc3F)c3ccccc32)cc1 (stereo unspecified),-1,5,0,-10,1,58*
Cn1c(=O)c2c(nc(NCC3CCCO3)n2Cc2ccccc2)n(C)c1=O (stereo unspecified),-2,26*,16,-3,0,5
Cc1ccc(NC(=O)CCNS(=O)(=O)c2cccc3nsnc23)cc1,-1,2,-1,5,0,6
CSc1cccc(CN2CCCC(CNC(=O)c3ccco3)C2)c1 (stereo unspecified),-1,5,0,-2,4,-3
O=C(NNC(=O)c1oc2ccccc2c1-n1cccc1)c1ccco1,-3,2,0,-4,-1,97*
COCCn1c(-c2ccccc2)csc1=Nc1cccnc1,0,6,1,-12,-1,92*
O=c1cc(C(F)(F)F)[nH]c2ccc(OC(F)(F)F)cc12,50,·,-1,-13,-4,69*
O=C(C1=NN(c2ccccc2)C2C(=O)N(c3ccccc3Cl)C(=O)C12)c1ccccc1 (stereo unspecified),135*,-6,1,4,·,-138
CC(=O)c1cccc(NC(=O)Nc2ccc3c(c2)N(C)C(=O)CS3)c1,-2,2,1,52*,-2,-23
COc1ccc(/C=N/NC(=O)c2ccn[nH]2)cc1COc1ccc(Cl)cc1,-1,·,2,63*,-1,-6

# Screens deposited in PubChem BioAssay by several laboratories.
